Calls of active or inactive are those of the source.
Experiments:
Assay type in all cases: functional, organism-based
[1] = tested on: Candida albicans; test: Antifungal activity against Candida albicans ATCC MYA-2876 at 100 ug/ml after 48 hrs by micro broth dilution method
How it was run: (§1)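 Broth microdilution in RPMI-1640 (NaHCO3, MOPS, pH 7.0). Compounds are dissolved in DMSO and serially diluted 2-fold to eight concentrations, with stocks of […]. Fungal inocula are 2 × 10³ cfu/mL. Plates are incubated 48 h at 28 °C. The MIC is the lowest concentration with no turbidity, and the highest concentration tested is 100 μg/mL.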

[2] = tested on: Candida parapsilosis; test: Antifungal activity against Candida parapsilosis ATCC 22019 at 100 ug/ml after 48 hrs by micro broth dilution method; how it was run: as §1
[3] = tested on: Aspergillus fumigatus; test: Antifungal activity against Aspergillus fumigatus CCTCC AF 93048 at 100 ug/ml after 48 hrs by micro broth dilution method; how it was run: as §1

Measured: Activity

C[C@@H]1C[C@H](C)C[C@H](C)[C@@H](O)CC(=O)O[C@H]([C@@H]2CCC[C@H]2C(=O)N2CCNCC2)C/C=C/C=C(/C#N)[C@H](O)[C@@H](C)C1
inactive: all assays above

CC(=O)CN1CCN(CCOC(=O)[C@@H]2CCC[C@H]2[C@@H]2C/C=C/C=C(/C#N)[C@H](O)[C@@H](C)C[C@H](C)C[C@H](C)C[C@H](C)[C@@H](O)CC(=O)O2)CC1
inactive: all assays above

C[C@@H]1C[C@H](C)C[C@H](C)[C@@H](O)CC(=O)O[C@H]([C@@H]2CCC[C@H]2C(=O)OCc2ccccn2)C/C=C/C=C(/C#N)[C@H](O)[C@@H](C)C1
inactive: all assays above

C[C@@H]1C[C@H](C)C[C@H](C)[C@@H](O)CC(=O)O[C@H]([C@@H]2CCC[C@H]2C(=O)OCCN2CCN(C(=O)c3ccccc3)CC2)C/C=C/C=C(/C#N)[C@H](O)[C@@H](C)C1
inactive: all assays above

C[C@@H]1C[C@H](C)C[C@H](C)[C@@H](O)CC(=O)O[C@H]([C@@H]2CCC[C@H]2C(=O)N2CCN(CCO)CC2)C/C=C/C=C(/C#N)[C@H](O)[C@@H](C)C1
inactive: all assays above

C[C@@H]1C[C@H](C)C[C@H](C)[C@@H](O)CC(=O)O[C@H]([C@@H]2CCC[C@H]2C(=O)OCCN2CCN(Cc3ccc(Cl)cc3)CC2)C/C=C/C=C(/C#N)[C@H](O)[C@@H](C)C1
inactive: all assays above

CCCCCN(CCCC)C(=O)[C@@H]1CCC[C@H]1[C@@H]1C/C=C/C=C(/C#N)[C@H](O)[C@@H](C)C[C@H](C)C[C@H](C)C[C@H](C)[C@@H](O)CC(=O)O1
inactive: all assays above

C[C@@H]1C[C@H](C)C[C@H](C)[C@@H](O)CC(=O)O[C@H]([C@@H]2CCC[C@H]2C(=O)N2CCOCC2)C/C=C/C=C(/C#N)[C@H](O)[C@@H](C)C1
inactive: all assays above

COC(=O)[C@@H](Cc1c[nH]c2ccccc12)NC(=O)[C@@H]1CCC[C@H]1[C@@H]1C/C=C/C=C(/C#N)[C@H](O)[C@@H](C)C[C@H](C)C[C@H](C)C[C@H](C)[C@@H](O)CC(=O)O1
inactive: all assays above

COC(=O)[C@@H](CC(C)C)NC(=O)[C@@H]1CCC[C@H]1[C@@H]1C/C=C/C=C(/C#N)[C@H](O)[C@@H](C)C[C@H](C)C[C@H](C)C[C@H](C)[C@@H](O)CC(=O)O1
inactive: all assays above

Cc1ccc(CN2CCN(CCOC(=O)[C@@H]3CCC[C@H]3[C@@H]3C/C=C/C=C(/C#N)[C@H](O)[C@@H](C)C[C@H](C)C[C@H](C)C[C@H](C)[C@@H](O)CC(=O)O3)CC2)cc1
inactive: all assays above

C[C@@H]1C[C@H](C)C[C@H](C)[C@@H](O)CC(=O)O[C@H]([C@@H]2CCC[C@H]2C(=O)OCCN2CCN(C(=O)OC(C)(C)C)CC2)C/C=C/C=C(/C#N)[C@H](O)[C@@H](C)C1
inactive: all assays above

C[C@@H]1C[C@H](C)C[C@H](C)[C@@H](O)CC(=O)O[C@H]([C@@H]2CCC[C@H]2C(=O)OCCN2CCN(Cc3ccc(F)cc3)CC2)C/C=C/C=C(/C#N)[C@H](O)[C@@H](C)C1
inactive: all assays above

COC(=O)[C@@H](Cc1ccccc1)NC(=O)[C@@H]1CCC[C@H]1[C@@H]1C/C=C/C=C(/C#N)[C@H](O)[C@@H](C)C[C@H](C)C[C@H](C)C[C@H](C)[C@@H](O)CC(=O)O1
inactive: all assays above

C[C@@H]1C[C@H](C)C[C@H](C)[C@@H](O)CC(=O)O[C@H]([C@@H]2CCC[C@H]2C(=O)NCc2ccccc2)C/C=C/C=C(/C#N)[C@H](O)[C@@H](C)C1
inactive: all assays above

C[C@@H]1C[C@H](C)C[C@H](C)[C@@H](O)CC(=O)O[C@H]([C@@H]2CCC[C@H]2C(=O)OCCN2CCN(Cc3ccc(Br)cc3)CC2)C/C=C/C=C(/C#N)[C@H](O)[C@@H](C)C1
inactive: all assays above

COc1ccc2[nH]cc(CCNC(=O)[C@@H]3CCC[C@H]3[C@@H]3C/C=C/C=C(/C#N)[C@H](O)[C@@H](C)C[C@H](C)C[C@H](C)C[C@H](C)[C@@H](O)CC(=O)O3)c2c1
inactive: all assays above

C[C@@H]1C[C@H](C)C[C@H](C)[C@@H](O)CC(=O)O[C@H]([C@@H]2CCC[C@H]2C(=O)OCCN2CCN(Cc3ccc4ccccc4c3)CC2)C/C=C/C=C(/C#N)[C@H](O)[C@@H](C)C1
inactive: all assays above

C[C@@H]1C[C@H](C)C[C@H](C)[C@@H](O)CC(=O)O[C@H]([C@@H]2CCC[C@H]2C(=O)N2CCCC2)C/C=C/C=C(/C#N)[C@H](O)[C@@H](C)C1
inactive: all assays above

CCC(=O)NNC(=O)[C@@H]1CCC[C@H]1[C@@H]1C/C=C/C=C(/C#N)[C@H](O)[C@@H](C)C[C@H](C)C[C@H](C)C[C@H](C)[C@@H](O)CC(=O)O1
inactive: all assays above

COC(=O)[C@@H](CCSC)NC(=O)[C@@H]1CCC[C@H]1[C@@H]1C/C=C/C=C(/C#N)[C@H](O)[C@@H](C)C[C@H](C)C[C@H](C)C[C@H](C)[C@@H](O)CC(=O)O1
inactive: all assays above

C[C@@H]1C[C@H](C)C[C@H](C)[C@@H](O)CC(=O)O[C@H]([C@@H]2CCC[C@H]2C(=O)N2CCN(Cc3ccccc3)CC2)C/C=C/C=C(/C#N)[C@H](O)[C@@H](C)C1
inactive: all assays above

C[C@@H]1C[C@H](C)C[C@H](C)[C@@H](O)CC(=O)O[C@H]([C@@H]2CCC[C@H]2C(=O)OCCN2CCN(Cc3ccc([N+](=O)[O-])cc3)CC2)C/C=C/C=C(/C#N)[C@H](O)[C@@H](C)C1
inactive: all assays above

COc1ccc(CCNC(=O)[C@@H]2CCC[C@H]2[C@@H]2C/C=C/C=C(/C#N)[C@H](O)[C@@H](C)C[C@H](C)C[C@H](C)C[C@H](C)[C@@H](O)CC(=O)O2)cc1
inactive: all assays above

C[C@@H]1C[C@H](C)C[C@H](C)[C@@H](O)CC(=O)O[C@H]([C@@H]2CCC[C@H]2C(=O)OCCN2CCNCC2)C/C=C/C=C(/C#N)[C@H](O)[C@@H](C)C1
inactive: all assays above

COc1ccc(N2CCN(C(=O)[C@@H]3CCC[C@H]3[C@@H]3C/C=C/C=C(/C#N)[C@H](O)[C@@H](C)C[C@H](C)C[C@H](C)C[C@H](C)[C@@H](O)CC(=O)O3)CC2)cc1
inactive: all assays above

C[C@@H]1C[C@H](C)C[C@H](C)[C@@H](O)CC(=O)O[C@H]([C@@H]2CCC[C@H]2C(=O)OCCN2CCN(Cc3ccc(F)cc3F)CC2)C/C=C/C=C(/C#N)[C@H](O)[C@@H](C)C1
inactive: all assays above

C[C@@H]1C[C@H](C)C[C@H](C)[C@@H](O)CC(=O)O[C@H]([C@@H]2CCC[C@H]2C(=O)OCCN2CCN(Cc3ccccc3)CC2)C/C=C/C=C(/C#N)[C@H](O)[C@@H](C)C1
inactive: all assays above

C[C@@H]1C[C@H](C)C[C@H](C)[C@@H](O)CC(=O)O[C@H]([C@@H]2CCC[C@H]2C(=O)OCCc2ccccc2)C/C=C/C=C(/C#N)[C@H](O)[C@@H](C)C1
inactive: all assays above

C[C@@H]1C[C@H](C)C[C@H](C)[C@@H](O)CC(=O)O[C@H]([C@@H]2CCC[C@H]2C(=O)OCC2CC2)C/C=C/C=C(/C#N)[C@H](O)[C@@H](C)C1
inactive: all assays above

From ChEMBL document CHEMBL4382218, “Design, synthesis and antifungal evaluation of borrelidin derivatives” (Bioorg Med Chem, 2018)
